Laboratory results taken from ChEMBL document CHEMBL1130800, “Complexation of okadaic acid: a preliminary study” (1998).

How the values were obtained:
Type in all cases: functional
Rattus norvegicus [1] = species: Rattus norvegicus; assay: Emax value in estrogen-primed rat uterus at 20 uM in Ca+2-free K+free solution
In short: (§1)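 Strips from oestrogen-primed Wistar rat uterus, 0.5 g resting force, in Sund's PSS variants (Ca²⁺-free; Na⁺- and Ca²⁺-free; K⁺- and Ca²⁺-free) at 32°C. A single 20 μM addition per strip. Maximal isometric contraction expressed as % of the maximal tension evoked by ACh 1 mM in the same strip. Mean ± s.e.m.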

Rattus norvegicus [2] = species: Rattus norvegicus; assay: Emax value in estrogen-primed rat uterus at 20 uM in [Ca2+] free Na+free solution; in short: as §1
Rattus norvegicus [3] = species: Rattus norvegicus; assay: Time to peak tension(min) in estrogen-primed rat uterus at 20 uM in [Ca2+] free Na+free solution
In short: (§2)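 Isometric recording at 32°C of uterine strips from estrogen-primed (100 μg Kg⁻¹ ip estradiol benzoate, 24 h prior) female Wistar rats, in Ca²⁺-free, Na⁺/Ca²⁺-free or K⁺/Ca²⁺-free Sund's PSS. Each strip received one 20 μM application. Time to peak tension (min) measured from the onset of the tension increase. Mean ± s.e.m.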

Rattus norvegicus [4] = species: Rattus norvegicus; assay: Decrease in tone in estrogen-primed rat uterus at 20 uM in [Ca2+] free K+free solution
In short: (§3)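 Uterine strips from estradiol benzoate-primed (100 μg Kg⁻¹ ip, 24 h) virgin female Wistar rats, 200-250 g, in Sund's PSS (Ca²⁺-free, Na⁺/Ca²⁺-free, or K⁺/Ca²⁺-free with KCl omitted), 32°C, 95% O₂/5% CO₂, 0.5 g resting force. One 20 μM application per strip. Isometric tension decline measured at 120 min, as % of the agent's maximal tension increase. Mean ± s.e.m.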

Rattus norvegicus [5] = species: Rattus norvegicus; assay: Time to peak tension(min) in estrogen-primed rat uterus at 20 uM in [Ca2+] free K+free solution; in short: as §2
Rattus norvegicus [6] = species: Rattus norvegicus; assay: Duration of plateau(min) in estrogen-primed rat uterus at 20 uM in [Ca2+] free Na+free solution
In short: (§4)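 Estrus-confirmed, oestrogen-primed rat uterine longitudinal strips in Ca²⁺-free, Na⁺/Ca²⁺-free or K⁺/Ca²⁺-free Sund's PSS at 32°C, gassed 95% O₂/5% CO₂. Strips equilibrated 45 min, then given repeated ACh 1 mM until responses were reproducible. A single 20 μM dose per strip. Contraction plateau duration (min) taken from isometric recordings. Mean ± s.e.m.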

Rattus norvegicus [7] = species: Rattus norvegicus; assay: Decrease in tone in estrogen-primed rat uterus at 20 uM in Ca+2-free solution; in short: as §3
Rattus norvegicus [8] = species: Rattus norvegicus; assay: Time to peak tension(min) in estrogen-primed rat uterus at 20 uM in Ca+2-free solution; in short: as §2
Rattus norvegicus [9] = species: Rattus norvegicus; assay: Duration of plateau(min) in estrogen-primed rat uterus at 20 uM in Ca+2-free solution; in short: as §4
Rattus norvegicus [10] = species: Rattus norvegicus; assay: Duration of plateau(min) in estrogen-primed rat uterus at 20 uM in [Ca2+] free K+free solution; in short: as §4
Rattus norvegicus [11] = species: Rattus norvegicus; assay: Decrease in tone in estrogen-primed rat uterus at 20 uM in [Ca2+] free Na+free solution; in short: as §3
Rattus norvegicus [12] = species: Rattus norvegicus; assay: Emax value in estrogen-primed rat uterus at 20 uM in Ca+2-free solution; in short: as §1

SMILES | Emax (Rattus norvegicus [1]) | Emax (Rattus norvegicus [2]) | Time to peak tension (Rattus norvegicus [3]) [min] | Decrease in tone (Rattus norvegicus [4]) | Time to peak tension (Rattus norvegicus [5]) [min] | Duration of plateau (Rattus norvegicus [6]) [min] | Decrease in tone (Rattus norvegicus [7]) | Time to peak tension (Rattus norvegicus [8]) [min] | Duration of plateau (Rattus norvegicus [9]) [min] | Duration of plateau (Rattus norvegicus [10]) [min] | Decrease in tone (Rattus norvegicus [11]) | Emax (Rattus norvegicus [12])
C=C1[C@@H](O)[C@@H]2O[C@]3(CC[C@H](/C=C/[C@@H](C)[C@@H]4CC(C)=C[C@@]5(O[C@H](C[C@@](C)(O)C(=O)O)CC[C@H]5O)O4)O3)CC[C@H]2O[C@@H]1[C@@H](O)C[C@H](C)[C@H]1O[C@@]2(CCCCO2)CC[C@H]1C [OKADAIC ACID] | 6.2 | 150.8 | 25.1 | 58.1 | 28.5 | 3.8 | 85.7 | 27.2 | 2.1 | 12.8 | 94.8 | 107.9
C=C1[C@@H](O)[C@@H]2O[C@@]3(CCC2O[C@@H]1[C@@H](O)C[C@H](C)C1O[C@@]2(CCCCO2)CC[C@H]1C)CC[C@H](/C=C/[C@@H](C)[C@@H]1CC(C)=C[C@@]2(O[C@H](C[C@@](C)(O)C(=O)O)CC[C@H]2O)O1)O3 (some centres undefined) | 135.2 | 186.5 | 30.3 | 98 | 20.7 | 4.2 | 92.8 | 23 | 3.7 | 2.9 | 93.3 | 101.7
